Published values pooled from the literature.
Compare with care: the assays were run in different laboratories.
Organism: Bacillus subtilis
Observed: microbial growth

With CC1=NN(CNc2ccc(C(=O)O)cc2)C(=O)C1=NNn1c(-c2ccccc2)nc2ccccc2c1=O the MIC was 50.5 µM (broth dilution; 24 h).
For CN(C)[C@@H]1C(O)=C(C(N)=O)C(=O)[C@@]2(O)C(O)=C3C(=O)c4c(O)cccc4[C@@](C)(O)[C@H]3C[C@@H]12, the MIC was 2 µg/mL (ATCC6633).
CCCCCCCC[P+](/C=C(/c1ccccc1)c1cc(Cl)ccc1O)(CCCCCCCC)CCCCCCCC has an MIC of over 80 µM (21 h).
CN[C@H](CC(C)C)C(=O)N[C@H]1C(=O)N[C@@H](CC(N)=O)C(=O)N[C@H]2C(=O)N[C@H]3C(=O)N[C@H](C(=O)N[C@H](C(=O)O)c4cc(O)cc(O)c4-c4cc3ccc4O)[C@H](O)c3ccc(c(Cl)c3)Oc3cc2cc(c3O[C@@H]2O[C@H](CO)[C@@H](O)[C@H](O)[C@H]2O[C@H]2C[C@](C)(N)[C@H](O)[C@H](C)O2)Oc2ccc(cc2Cl)[C@H]1O gave an MIC of 0.39 µg/mL (ATCC6623).
CCCC[P+](/C=C(/c1ccccc1)c1cc(Cl)ccc1O)(CCCC)CCCC has an MIC of 10 µM (21 h).
CN[C@H](CC(C)C)C(=O)N[C@H]1C(=O)N[C@@H](CC(N)=O)C(=O)N[C@H]2C(=O)N[C@H]3C(=O)N[C@H](C(=O)N[C@H](C(=O)O)c4cc(O)cc(O)c4-c4cc3ccc4O)[C@H](O)c3ccc(c(Cl)c3)Oc3cc2cc(c3O[C@@H]2O[C@H](CO)[C@@H](O)[C@H](O)[C@H]2O[C@H]2C[C@](C)(N)[C@H](O)[C@H](C)O2)Oc2ccc(cc2Cl)[C@H]1O gave an MIC of 0.25 µg/mL (broth dilution; 168).
O=C(O)c1ccc(-n2cc(/C=N/N(c3ccccc3)c3ccccc3)c(-c3ccc(F)cc3)n2)cc1 gave an MIC of 1.56 µg/mL (ATCC6623).
COc1cc(O)c2c(c1)/C=C/C[C@H](O)[C@H](O)C(=O)/C=C/C[C@H](C)OC2=O has an MIC of over 500 µg/mL.
For Clc1ccccc1NCc1ccc(Oc2ccccn2)cc1, the MIC was 1.8 µg/mL.
For O=C(O)c1ccc(-n2cc(/C=N/Nc3cccc(Cl)c3F)c(-c3cccc(F)c3)n2)cc1, the MIC was 1.56 µg/mL (ATCC6623).
For CN[C@H](CC(C)C)C(=O)N[C@H]1C(=O)N[C@@H](CC(N)=O)C(=O)N[C@H]2C(=O)N[C@H]3C(=O)N[C@H](C(=O)N[C@H](C(=O)O)c4cc(O)cc(O)c4-c4cc3ccc4O)[C@H](O)c3ccc(c(Cl)c3)Oc3cc2cc(c3O[C@@H]2O[C@H](CO)[C@@H](O)[C@H](O)[C@H]2O[C@H]2C[C@](C)(N)[C@H](O)[C@H](C)O2)Oc2ccc(cc2Cl)[C@H]1O, the MIC was 0.13 µg/mL (broth dilution; BS01).
For O=C(O)c1ccc(-n2cc(/C=N/Nc3cc(F)ccc3F)c(-c3ccc(F)cc3)n2)cc1, the MIC was 12.5 µg/mL (ATCC6623).
Clc1cccc(NCc2ccc(Oc3ccccn3)cc2)c1 gave an MIC of 1.8 µg/mL.
O=C(Nc1ccc2c(c1)OC(F)(F)O2)Nc1ccc(Cl)c(C(F)(F)F)c1 gave an MIC of 1 µM (168).
The MIC of CC1(C)CCC(C)(C)c2cc(C(=O)Nc3ccc(C(=O)O)cc3)ccc21 is reported as 50 to 100 µM (broth dilution; 24 h).
For CCCCOC(=O)c1cc(O)c(O)c(O)c1, the MIC was over 200 µM (broth dilution; ATCC6633).
O=C(O)c1ccc(-n2cc(/C=N/Nc3cccc(Cl)c3F)c(-c3ccc(F)cc3)n2)cc1 gave an MIC of 3.12 µg/mL (ATCC6623).
For CO[C@H]1/C=C/O[C@@]2(C)Oc3c(C)c(O)c4c(O)c(c(/C=N/N5CCN(C)CC5)c(O)c4c3C2=O)NC(=O)/C(C)=C\C=C\[C@H](C)[C@H](O)[C@@H](C)[C@@H](O)[C@@H](C)[C@H](OC(C)=O)[C@@H]1C, the MIC was 4 µg/mL (broth dilution; 168).
With CO[C@H]1O[C@H](COC(c2ccccc2)(c2ccccc2)c2ccccc2)[C@@H](OC(=O)c2ccc(C(C)(C)C)cc2)[C@H](OC(=O)c2ccc(C(C)(C)C)cc2)[C@H]1OC(=O)c1ccc(C(C)(C)C)cc1 the MIC was 1.25 µg/mL (broth dilution).
CC1(C)S[C@@H]2[C@H](NC(=O)[C@H](N)c3ccccc3)C(=O)N2[C@H]1C(=O)O has an MIC of 0.13 µg/mL (broth dilution; BS01).
The MIC of CC1=NN(CNc2ccccc2[N+](=O)[O-])C(=O)C1=NNn1c(-c2ccccc2)nc2ccccc2c1=O is reported as 50.4 µM (broth dilution; 24 h).
With Cc1cc(/C=C2\Sc3ccccc3N2CCCN2CCCCC2)c2ccccc2[n+]1C.[I-] the MIC was 8 µg/mL (broth dilution; 168).
Brc1cccc(NCc2ccc(Oc3ccccn3)cc2)c1 has an MIC of over 6.2 µg/mL.
CC1(C)S[C@@H]2[C@H](NC(=O)[C@H](N)c3ccccc3)C(=O)N2[C@H]1C(=O)O has an MIC of 32 µg/mL (broth dilution; 168).
With CCCCC[P+](/C=C(/c1ccccc1)c1cc(Cl)ccc1O)(CCCCC)CCCCC the MIC was about 2 µM (21 h).
For NC[C@H]1O[C@H](O[C@H]2[C@H](O)[C@@H](O[C@H]3O[C@H](CO)[C@@H](O)[C@H](N)[C@H]3O)[C@H](N)C[C@@H]2N)[C@H](N)C[C@@H]1O, the MIC was 1.2 µg/mL (168).
With O=C1NC(=S)S/C1=C\c1ccc(-c2ccc(N(c3ccccc3)c3ccccc3)cc2)c2ccccc12 the MIC was 1000 µg/mL (broth dilution; ATCC6633).
CCCC[P+](/C=C(/c1ccccc1)c1cc(Cl)ccc1OC)(CCCC)CCCC has an MIC of 1 µM (21 h).
For Fc1ccccc1NCc1ccc(Oc2ccccn2)cc1, the MIC was 1.8 µg/mL.
For CCCCC[P+](/C=C(/c1ccccc1)c1cc(Cl)ccc1OC)(CCCCC)CCCCC, the MIC was 2 µM (21 h).
For CC1=NN(CNc2ccccn2)C(=O)C1=NNn1c(-c2ccccc2)nc2ccccc2c1=O, the MIC was 55.2 µM (broth dilution; 24 h).
With Brc1ccc(NCc2ccc(Oc3ccccn3)cc2)cc1 the MIC was over 3.1 µg/mL.
For O=C(O)CN1C(=O)/C(=C/c2ccc(-c3ccc(N(c4ccccc4)c4ccccc4)cc3)c3ccccc23)NC1=S, the MIC was over 1000 µg/mL (broth dilution; ATCC6633).
Cc1cccc(NCc2ccc(Oc3ccccn3)cc2)c1 gave an MIC of over 3.1 µg/mL.
For C/C=C(\C)c1cc(O)c(C)c(OC(=O)c2c(C)c(Cl)c(O)c(Cl)c2O)c1, the MIC was 2 µg/mL (broth dilution; BS01).
O=C(O)c1cn(C2CC2)c2cc(N3CCNCC3)c(F)cc2c1=O gave an MIC of 1.6 µg/mL.
With O=C(O)c1ccc(-n2cc(/C=N/N(c3ccccc3)c3ccccc3)c(-c3cccc(F)c3)n2)cc1 the MIC was 1.56 µg/mL (ATCC6623).
For O=C1NC(=S)S/C1=C\c1ccc(-c2ccc(N(c3ccccc3)c3ccccc3)cc2)cc1, the MIC was 1000 µg/mL (broth dilution; ATCC6633).
The MIC of CC1CCN(CCCN2/C(=C/c3cc[n+](C)c4ccccc34)Sc3ccccc32)CC1.[I-] is reported as 4 µg/mL (broth dilution; 168).
O=C1NC(=S)N/C1=C\c1ccc(-c2ccc(N(c3ccccc3)c3ccccc3)cc2)c2ccccc12 has an MIC of over 1000 µg/mL (broth dilution; ATCC6633).
The MIC of N#Cc1ccc(N/N=C/c2cn(-c3ccc(C(=O)O)cc3)nc2-c2ccc(F)cc2)cc1 is reported as 25 µg/mL (ATCC6623).
The MIC of O=C(O)CN1C(=O)/C(=C/c2ccc(-c3ccc(N(c4ccccc4)c4ccccc4)cc3)cc2)SC1=S is reported as 1.95 µg/mL (broth dilution; ATCC6633).
CCCCCCCCCCCCOC(=O)c1cc(O)c(O)c(O)c1 has an MIC of 25 to 50 µM (broth dilution; ATCC6633).
For O=C(O)c1cn(C2CC2)c2cc(N3CCNCC3)c(F)cc2c1=O, the MIC was 0.03 µg/mL (broth dilution; ATCC6633).
C[n+]1c(/C=C/c2c[nH]c3ccccc23)cc(/C=C2\Sc3ccccc3N2CCCN2CCCC2)c2ccccc21.[I-] gave an MIC of 2 µg/mL (broth dilution; 168).
O=C(O)CN1C(=O)/C(=C/c2ccc(-c3ccc(N(c4ccccc4)c4ccccc4)cc3)c3ccccc23)SC1=S has an MIC of 500 µg/mL (broth dilution; ATCC6633).
O=C(O)c1ccc(-n2cc(/C=N/Nc3cccc(Br)c3)c(-c3ccc(F)cc3)n2)cc1 has an MIC of 12.5 µg/mL (ATCC6623).
